Laboratory results reported in ChEMBL document CHEMBL1134291, “The synthesis of a prodrug of doxorubicin designed to provide reduced systemic toxicity and greater target efficacy” (J Med Chem, 2001).
*1 amine or outer side, *2 acyl side, *3 side chain or, on linkers, in order; H or OH if unused. Where a SMILES comes first, the peptide text is derived from it. [ ]: non-standard residue; d: D form. The star is where a group is joined. Doxorubicin(3'-N) = COc1cccc2c1C(=O)c1c(O)c3c(c(O)c1C2=O)C[C@@](O)(C(=O)CO)C[C@@H]3O[C@H]1C[C@H](N*)[C@H](O)[C@H](C)O1; X1 = COc1cccc2c1C(=O)c1c(O)c3c(c(O)c1C2=O)C[C@@](O)(C(=O)CO)C[C@@H]3OC1CC(N*)C(O)C(C)O1; Glutaryl = O=C(CCCC(=O)[*:2])[*:1]; Hyp = O=C(O)[C@@H]1C[C@@H](O)CN1; Chg = N[C@H](C(=O)O)C1CCCCC1; Orn = NCCC[C@H](N)C(=O)O

Columns and labels:
LNCaP [1] = assay: Percentage PSA reduction relative to vehicle control following intraperitoneal injection of conjugate dose for 5 consecutive days to nude mice bearing LNCaP tumor xenografts; assay type: functional, Homo sapiens
LNCaP [2] = assay: Concentration required to kill 50% of tumor cells in PSA producing LNCaP human prostate cancer cell line; assay type: functional, cell-based
Mus musculus [3] = assay: Percentage weight reduction relative to vehicle control following intraperitoneal (ip) injection of conjugate dose for 5 consecutive days to nude mice bearing LNCaP tumor xenografts( 7.6 umol/kg dose); assay type: functional
DuPro = assay: Concentration required to kill 50% of tumor cells in PSA nonproducing DuPRO human prostate cancer cell line; assay type: functional, cell-based
Mus musculus [4] = assay: Maximum nonlethal drug dose which could be administered (ip) to non tumor bearing nude mice for 5 consecutive days; assay type: functional
Mus musculus [5] = assay: Percentage weight reduction relative to vehicle control following intraperitoneal (ip) injection of conjugate dose for 5 consecutive days to nude mice bearing LNCaP tumor xenografts(14.8 umol/kg dose); assay type: functional
PSA = assay: Time required for PSA to hydrolyze 50% (t1/2); assay type: ADME; conditions: PSA (enzyme)
Mus musculus [6] = assay: Percentage weight reduction relative to vehicle control following intraperitoneal (ip) injection of conjugate dose for 5 consecutive days to nude mice bearing LNCaP tumor xenografts( 22.7 umol/kg dose); assay type: functional
Procedure, shortened: (§1)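 Nude mice carrying xenografts of PSA-secreting human prostate LNCaP cells received the conjugate intraperitoneally once daily for 5 consecutive days. Circulating PSA and tumor weight were each expressed as percent reduction against vehicle-treated controls.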

Mus musculus [7] = assay: Percentage weight reduction relative to vehicle control following intraperitoneal (ip) injection of conjugate dose for 5 consecutive days to nude mice bearing LNCaP tumor xenografts(36.6 umol/kg dose); assay type: functional; procedure, shortened: as §1
Mus musculus [8] = assay: Percentage weight reduction relative to vehicle control following intraperitoneal (ip) injection of conjugate dose for 5 consecutive days to nude mice bearing LNCaP tumor xenografts( 22.4 umol/kg dose); assay type: functional
Mus musculus [9] = assay: Percentage weight reduction relative to vehicle control following intraperitoneal (ip) injection of conjugate dose for 5 consecutive days to nude mice bearing LNCaP tumor xenografts( 29.0 umol/kg dose); assay type: functional
Mus musculus [10] = assay: Percentage weight reduction relative to vehicle control following intraperitoneal (ip) injection of conjugate dose for 5 consecutive days to nude mice bearing LNCaP tumor xenografts( 29.3 umol/kg dose); assay type: functional
Mus musculus [11] = assay: Percentage weight reduction relative to vehicle control following intraperitoneal (ip) injection of conjugate dose for 5 consecutive days to nude mice bearing LNCaP tumor xenografts( 21.5 umol/kg dose); assay type: functional
Mus musculus [12] = assay: Percentage weight reduction relative to vehicle control following intraperitoneal (ip) injection of conjugate dose for 5 consecutive days to nude mice bearing LNCaP tumor xenografts (2.8 umol/kg dose); assay type: functional

Molecule	half-life (PSA) [min]	Reduction (LNCaP [1]) [%]	EC50 (LNCaP [2]) [µM]	EC50 (DuPro) [µM]	MTD (Mus musculus [4]) [µM/kg]	further results
COc1cccc2c1C(=O)c1c(O)c3c(c(O)c1C2=O)C[C@@](O)(C(=O)CO)C[C@@H]3OC1CC(NC(=O)[C@H](N)CC(C)C)C(O)C(C)O1 (stereo not given in full)	–	10	6.7	14	7.6	Reduction (Mus musculus [3]): -5%
COc1cccc2c1C(=O)c1c(O)c3c(c(O)c1C2=O)C[C@@](O)(C(=O)CO)C[C@@H]3O[C@H]1C[C@H](NC(=O)[C@H](C)NC(=O)[C@H](C)NC(=O)[C@H](C)NC(C)=O)[C@H](O)[C@H](C)O1	–	–	> 100	> 100	–	–
COc1cccc2c1C(=O)c1c(O)c3c(c(O)c1C2=O)C[C@@](O)(C(=O)CO)C[C@@H]3OC1CC(NC(=O)[C@H](CC(C)C)NC(=O)[C@H](CO)NC(=O)[C@H](CCC(N)=O)NC(=O)[C@H](Cc2ccc(O)cc2)NC(=O)[C@H](CO)NC(=O)[C@H](C)NC(=O)[C@H](CCCN)NC(C)=O)C(O)C(C)O1 (stereo not given in full)	40	70	7.3	> 100	29.7	Reduction (Mus musculus [5]): 57%
COc1cccc2c1C(=O)c1c(O)c3c(c(O)c1C2=O)C[C@@](O)(C(=O)CO)C[C@@H]3OC1CC(NC(=O)[C@H](CC(C)C)NC(=O)[C@H](CO)NC(=O)[C@@H](CCC(N)=O)NC(=O)[C@@H](NC(=O)[C@H](CO)NC(=O)[C@H](C)NC(=O)C2CC(O)CN2C(C)=O)C2CCCCC2)C(O)C(C)O1 (stereo not given in full)	20	96	4.5	> 100	22.7	Reduction (Mus musculus [6]): 81%
COc1cccc2c1C(=O)c1c(O)c3c(c(O)c1C2=O)C[C@@](O)(C(=O)CO)C[C@@H]3O[C@H]1C[C@H](NC(=O)[C@H](CC(C)C)NC(=O)[C@H](CO)NC(=O)[C@H](CO)NC(=O)[C@H](CCC(N)=O)NC(=O)[C@H](Cc2ccc(O)cc2)NC(=O)[C@H](CO)NC(=O)[C@H](C)NC(=O)[C@H](CCCCN)NC(=O)[C@H](CC(N)=O)NC(=O)[C@H](C)NC(C)=O)[C@H](O)[C@H](C)O1 (Ac-ANKASYQSSL-{Doxorubicin(3'-N)}) [listing 1 of 2 here]	–	–	6.3	> 100	–	–
COc1cccc2c1C(=O)c1c(O)c3c(c(O)c1C2=O)C[C@@](O)(C(=O)CO)C[C@@H]3O[C@H]1C[C@H](NC(=O)[C@H](CC(C)C)NC(=O)[C@H](CO)NC(=O)[C@H](CO)NC(=O)[C@H](CCC(N)=O)NC(=O)[C@H](Cc2ccc(O)cc2)NC(=O)[C@H](CO)NC(=O)[C@H](C)NC(=O)[C@H](CCCCN)NC(=O)[C@H](CC(N)=O)NC(=O)[C@H](C)NC(C)=O)[C@H](O)[C@H](C)O1 (Ac-ANKASYQSSL-{Doxorubicin(3'-N)}) [listing 2 of 2 here]	–	87	–	–	>36.6	Reduction (Mus musculus [7]): 81%
COc1cccc2c1C(=O)c1c(O)c3c(c(O)c1C2=O)C[C@@](O)(C(=O)CO)C[C@@H]3OC1CC(NC(=O)[C@H](CC(C)C)NC(=O)[C@H](CO)NC(=O)[C@H](CCC(N)=O)NC(=O)[C@@H](NC(=O)[C@H](CO)NC(=O)[C@H](C)NC(=O)[C@H](CCCCN)NC(C)=O)C2CCCCC2)C(O)C(C)O1 (stereo not given in full) (Ac-KAS[Chg]QSL-X1) [listing 1 of 2 here]	–	–	4.5	> 100	–	–
COc1cccc2c1C(=O)c1c(O)c3c(c(O)c1C2=O)C[C@@](O)(C(=O)CO)C[C@@H]3OC1CC(NC(=O)[C@H](CC(C)C)NC(=O)[C@H](CO)NC(=O)[C@H](CCC(N)=O)NC(=O)[C@@H](NC(=O)[C@H](CO)NC(=O)[C@H](C)NC(=O)[C@H](CCCCN)NC(C)=O)C2CCCCC2)C(O)C(C)O1 (stereo not given in full) (Ac-KAS[Chg]QSL-X1) [listing 2 of 2 here]	–	95	–	–	29.9	Reduction (Mus musculus [8]): 73%
COc1cccc2c1C(=O)c1c(O)c3c(c(O)c1C2=O)C[C@@](O)(C(=O)CO)C[C@@H]3OC1CC(NC(=O)[C@H](CC(C)C)NC(=O)[C@H](CO)NC(=O)[C@H](CO)NC(=O)[C@H](CO)NC(=O)[C@H](CCC(N)=O)NC(=O)[C@H](Cc2ccc(O)cc2)NC(=O)[C@H](CCCCN)NC(C)=O)C(O)C(C)O1 (stereo not given in full) (Ac-KYQSSSL-X1)	60	90	6.9	> 100	32.6	Reduction (Mus musculus [9]): 70%
COc1cccc2c1C(=O)c1c(O)c3c(c(O)c1C2=O)C[C@@](O)(C(=O)CO)C[C@@H]3OC1CC(NC(=O)[C@H](CC(C)C)NC(=O)[C@H](CO)NC(=O)[C@H](CO)NC(=O)[C@H](CO)NC(=O)[C@H](CCC(N)=O)NC(=O)[C@H](Cc2ccc(O)cc2)NC(=O)[C@H](CCCN)NC(C)=O)C(O)C(C)O1 (stereo not given in full) (Ac-[Orn]YQSSSL-X1)	120	93	7	> 100	33	Reduction (Mus musculus [10]): 80%
COc1cccc2c1C(=O)c1c(O)c3c(c(O)c1C2=O)C[C@@](O)(C(=O)CO)C[C@@H]3O[C@H]1C[C@H](NC(=O)[C@H](CC(C)C)NC(=O)[C@H](CO)NC(=O)[C@H](CCC(N)=O)NC(=O)[C@@H](NC(=O)[C@H](CO)NC(=O)[C@H](C)NC(=O)[C@@H]2C[C@@H](O)CN2C(=O)CCCC(=O)O)C2CCCCC2)[C@H](O)[C@H](C)O1 (Glutaryl-[Hyp]AS[Chg]QSL-{Doxorubicin(3'-N)}) [listing 1 of 2 here]	30	–	5	> 100	–	–
COc1cccc2c1C(=O)c1c(O)c3c(c(O)c1C2=O)C[C@@](O)(C(=O)CO)C[C@@H]3O[C@H]1C[C@H](NC(=O)[C@H](CC(C)C)NC(=O)[C@H](CO)NC(=O)[C@H](CCC(N)=O)NC(=O)[C@@H](NC(=O)[C@H](CO)NC(=O)[C@H](C)NC(=O)[C@@H]2C[C@@H](O)CN2C(=O)CCCC(=O)O)C2CCCCC2)[C@H](O)[C@H](C)O1 (Glutaryl-[Hyp]AS[Chg]QSL-{Doxorubicin(3'-N)}) [listing 2 of 2 here]	–	95	–	–	28.6	Reduction (Mus musculus [11]): 87%
COc1cccc2c1C(=O)c1c(O)c3c(c(O)c1C2=O)C[C@@](O)(C(=O)CO)C[C@@H]3O[C@H]1C[C@H](N)[C@H](O)[C@H](C)O1 [DOXORUBICIN]	–	16	0.7	1.8	2.8	Reduction (Mus musculus [12]): 6%
Ac-ANKISYQSSSTE-NH2	> 240	–	–	–	–	–
Ac-ANKISYYSSSTE-NH2	150	–	–	–	–	–
H-ANKISYQSSSTE-OH	105	–	–	–	–	–

Now from value to molecule, other results behind:

half-life (PSA) [min]	Molecule	Reduction (LNCaP [1]) [%]	EC50 (LNCaP [2]) [µM]	EC50 (DuPro) [µM]	MTD (Mus musculus [4]) [µM/kg]	further results
30	COc1cccc2c1C(=O)c1c(O)c3c(c(O)c1C2=O)C[C@@](O)(C(=O)CO)C[C@@H]3O[C@H]1C[C@H](NC(=O)[C@H](CC(C)C)NC(=O)[C@H](CO)NC(=O)[C@H](C)NC(=O)[C@H](CO)NC(=O)[C@H](CCC(N)=O)NC(=O)[C@H](Cc2ccc(O)cc2)NC(=O)[C@H](CO)NC(=O)[C@H](C)NC(=O)[C@H](CCCCN)NC(=O)[C@H](CC(N)=O)NC(=O)[C@H](C)NC(C)=O)[C@H](O)[C@H](C)O1 (Ac-ANKASYQSASL-{Doxorubicin(3'-N)})	–	12.5	> 100	–	–
30	COc1cccc2c1C(=O)c1c(O)c3c(c(O)c1C2=O)C[C@@](O)(C(=O)CO)C[C@@H]3O[C@H]1C[C@H](NC(=O)[C@H](CC(C)C)NC(=O)[C@H](CO)NC(=O)[C@H](CO)NC(=O)[C@H](CO)NC(=O)[C@H](CCC(N)=O)NC(=O)[C@H](Cc2ccc(O)cc2)NC(=O)[C@H](CO)NC(=O)[C@H](C)NC(=O)[C@H](CCCCN)NC(=O)[C@H](CC(N)=O)NC(=O)[C@H](C)NC(C)=O)[C@H](O)[C@H](C)O1 (Ac-ANKASYQSSSL-{Doxorubicin(3'-N)})	–	7	117	–	–
30	COc1cccc2c1C(=O)c1c(O)c3c(c(O)c1C2=O)C[C@@](O)(C(=O)CO)C[C@@H]3OC1CC(NC(=O)[C@H](CC(C)C)NC(=O)[C@H](CO)NC(=O)[C@H](CCC(N)=O)NC(=O)[C@H](Cc2ccc(O)cc2)NC(=O)[C@H](CO)NC(=O)[C@H](C)NC(=O)[C@H](CCCCN)NC(C)=O)C(O)C(C)O1 (stereo not given in full) (Ac-KASYQSL-X1)	–	4.8	100	–	–
45	COc1cccc2c1C(=O)c1c(O)c3c(c(O)c1C2=O)C[C@@](O)(C(=O)CO)C[C@@H]3OC1CC(NC(=O)[C@H](CC(C)C)NC(=O)[C@H](CO)NC(=O)[C@H](CCC(N)=O)NC(=O)[C@@H](NC(=O)[C@H](CO)NC(=O)[C@H](C)NC(=O)[C@@H]2CCCN2C(C)=O)C2CCCCC2)C(O)C(C)O1 (stereo not given in full) (Ac-PAS[Chg]QSL-X1)	–	7.4	> 100	–	–
50	Ac-ANKASYQSASTE-NH2	–	–	–	–	–
105	Ac-ANKASYQSSSTE-NH2	–	–	–	–	–
125	Ac-ANKISYQSAKTE-NH2	–	–	–	–	–
145	Ac-ANKISYQSASTE-NH2	–	–	–	–	–
110	Ac-ANKISYQSSKTE-NH2	–	–	–	–	–
> 240	H-ANKISYQSS-OH	–	–	–	–	–
25	H-SQKANKISYQSSSTEERRLHYGENG-OH	–	–	–	–	–
> 180	H-SYQSSSTE-OH	–	–	–	–	–
